ChEMBL document CHEMBL3259808, “Optimization of antitrypanosomatid agents: identification of nonmutagenic drug candidates with in vivo activity” (J Med Chem, 2014)
Activity calls are given as the source filed them. The calls are words filed in the database; no cut-off is given here.

How the values were obtained:
[1] = Stability of the compound in aqueous solution assessed as compound remaining at 1 mM at 37 degC after 1 hr by TLC analysis in presence of rat liver microsomal fraction; conditions: microsomes, 1000 µM
Summary of the method: (§1)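 Rat liver cytosolic (100 000g supernatant) and microsomal (100 000g pellet, washed and resuspended in Tris·HCl) fractions, fresh or stored at −80 °C; protein measured by BCA. Compound incubated with the fraction 1 h at 37 °C and analysed by TLC of extracts.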

[2] = Stability of the compound in aqueous solution assessed as compound remaining at 1 mM at pH 1 after 1 hr by TLC analysis; type: physicochemical; conditions: read-out: Stability
Summary of the method: (§2)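 DMSO stocks diluted to final 1 mM in KCl·HCl pH 1.0, citrate pH 6.0, Tris·HCl pH 7.4 or borax·HCl pH 9.0 buffer. Incubated 1 h at 37 °C, then ethyl acetate extracts checked by TLC for decomposition products.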

[3] = test system: Salmonella typhimurium; test: Mutagenic activity in Salmonella typhimurium TA98 at 5 to 400 ug/plate by Ames test; type: toxicity, organism-based; conditions: salmonella enterica subsp. enterica serovar typhimurium
Summary of the method: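 Ames plate-incorporation assay with S. typhimurium TA98 in Vogel-Bonner E minimal glucose agar. Toxicity toward the bacteria was checked first. DMSO solutions were run in triplicate at five consecutive third-dilutions, starting at the highest non-toxic dose. Positive controls were 4-nitro-o-phenylenediamine (20.0 μg/plate) and 2-aminofluorene (10.0 μg/plate); DMSO was the negative control. Revertants were counted manually. A compound was called mutagenic when revertants were at least twice the negative control at two or more consecutive doses.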

[4] = test system: Salmonella typhimurium; test: Mutagenic activity in Salmonella typhimurium TA100 at 0.003 to 0.2 ug/plate by Ames test; type: toxicity, organism-based; conditions: salmonella enterica subsp. enterica serovar typhimurium
Summary of the method: (§3)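 Direct plate incubation on minimal glucose agar (Vogel-Bonner E). Compound toxicity to the bacteria was checked first. DMSO solutions were tested at five consecutive 3-fold dilutions, starting from the highest non-toxic dose, in triplicate, without metabolic activation. DMSO served as negative control. Revertants were counted manually; mutagenic = revertants at least double the negative control at two or more consecutive doses.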

[5] = Stability of the compound in aqueous solution assessed as compound remaining at 1 mM at pH 6 after 1 hr by TLC analysis; type: physicochemical; conditions: aqueous solution, pH 6; read-out: Stability; summary of the method: as §2
[6] = test system: Salmonella typhimurium; test: Mutagenic activity in Salmonella typhimurium TA1537 at 3.09 to 250 ug/plate by Ames test; type: toxicity, organism-based; conditions: salmonella enterica subsp. enterica serovar typhimurium; summary of the method: as §3
[7] = test system: Trypanosoma cruzi; test: Antitrypanosomal activity against Trypanosoma cruzi Sylvio X-10 amastigotes infected in African green monkey Vero cells assessed as eradication of amastigotes at 5 uM after 5 days by optical microscopic analysis; type: functional, organism-based; conditions: in the assay text read “after 72 hrs” for “after 5 days”
Summary of the method: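 VERO cells infected with Sylvio X-10 parasites were treated with 5 μM compound and examined by optic microscopy after 72 h of incubation for intracellular amastigotes and trypomastigotes.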

[8] = test system: Salmonella typhimurium; test: Mutagenic activity in Salmonella typhimurium TA102 at 3.09 to 250 ug/plate by Ames test in presence of mouse liver S9 fraction; type: toxicity, organism-based; conditions: salmonella enterica subsp. enterica serovar typhimurium
Summary of the method: (§4)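 Plate-incorporation Ames test on minimal glucose agar with 500 μL Aroclor-treated mouse liver S9 added. DMSO solutions were tested at five consecutive 3-fold dilutions from the highest non-toxic dose, in triplicate, with a DMSO negative control. Revertants were counted manually; a compound was scored mutagenic when revertants were at least twice the negative control for two or more consecutive doses.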

[9] = Stability of the compound in aqueous solution assessed as compound remaining at 1 mM at pH 9 after 1 hr by TLC analysis; type: physicochemical; conditions: aqueous solution, pH 9; read-out: Stability; summary of the method: as §2
[10] = test system: Salmonella typhimurium; test: Mutagenic activity in Salmonella typhimurium TA1535 at 3.09 to 250 ug/plate by Ames test; type: toxicity, organism-based; conditions: salmonella enterica subsp. enterica serovar typhimurium; summary of the method: as §3
[11] = test system: Salmonella typhimurium; test: Mutagenic activity in Salmonella typhimurium TA100 at 0.003 to 0.2 ug/plate by Ames test in presence of mouse liver S9 fraction; type: toxicity, organism-based; conditions: salmonella enterica subsp. enterica serovar typhimurium; summary of the method: as §4
[12] = test system: Salmonella typhimurium; test: Mutagenic activity in Salmonella typhimurium TA1535 at 3.09 to 250 ug/plate by Ames test in presence of mouse liver S9 fraction; type: toxicity, organism-based; conditions: salmonella enterica subsp. enterica serovar typhimurium; summary of the method: as §4
[13] = test system: Mus musculus; test: Toxicity in BALB/c mouse assessed as mortality at 100 mg/kg/day, po for 14 days; type: organism-based; set-up: route oral; conditions: in vivo, 336 h
Summary of the method: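 Uninfected female BALB/c mice (n = 2/group) received intragastric gavage daily for 14 days in saline/Tween 80 (4:1). They were weighed and monitored daily, then sacrificed for macroscopic necropsy of organs.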

[14] = test system: Trypanosoma cruzi; test: Antitrypanosomal activity against Trypanosoma cruzi Y trypomastigotes assessed as growth inhibition at 25 uM after 48 hrs by microscopic analysis relative to control; type: functional; conditions: read-out: GI
Summary of the method: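 Blood was collected by cardiac puncture, with sodium citrate, from BALB/c mice 7 days after infection. Compound was dissolved in minimal DMSO and diluted in PBS (final 25 μM). Drug solution was mixed with infected blood (about 10⁶ parasites/mL) in triplicate, shaken 10 min at room temperature, then held at 4 °C for 48 h. Parasites were counted microscopically against untreated infected blood. Gentian violet 250 μg/mL was the reference.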

[15] = Stability of the compound in eumulgin HRE 40, sodium oleate, soya phosphatidylcholine, cholesterol, and phosphate buffer at pH 7.4 at 4 degC; type: physicochemical
Summary of the method: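 Storage stability of the compound in vehicle V2, a microemulsion of surfactant (Eumulgin HRE 40/sodium oleate/soya phosphatidylcholine, 10%), cholesterol oil phase (10%) and pH 7.4 phosphate buffer (80%), followed over 1 week at 4 °C.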

[16] = test system: Trypanosoma cruzi; test: Antitrypanosomal activity against Trypanosoma cruzi CL Brener infected in BALB/c mouse assessed as mouse survival at 107 umol/kg/day, po for 14 days administered in cholesterol/surfactant/phosphate buffer measured up to 60 days relative to control; type: functional
Summary of the method: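 Infected male BALB/c mice (30 days old, 25–30 g) were gavaged daily from day 6 postinfection for 14 days. Vehicle was a microemulsion of 10% cholesterol, 10% surfactant (soya phosphatidylcholine/sodium oleate/polyoxyl-40 hydrogenated castor oil) and 80% phosphate buffer pH 7.4. n = 7/group, with vehicle controls. Tail-vein parasitemia was taken weekly for 60 days and mortality recorded.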

[17] = test system: Trypanosoma cruzi; test: Antitrypanosomal activity against Trypanosoma cruzi Sylvio X-10 amastigotes infected in African green monkey Vero cells assessed as eradication of amastigotes after 5 days by Giemsa staining-based assay; type: functional, organism-based; conditions: Sylvio X-10, Vero, 120 h
Summary of the method: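 VERO cells in RPMI 1640 with 10% hiFCS were allowed to adhere for 24 h at 37 °C in 5% CO₂, then infected with tissue-derived trypomastigotes at 10:1. Free parasites were washed off after 24 h, and cultures were treated at five compound doses (text gives 72 h / 5 days). Cultures were methanol-fixed and Giemsa-stained, and infected cells were counted among 300. Quadruplicates were run in three independent experiments. IC50/IC90 were obtained by sigmoidal regression.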

[18] = Stability of the compound in aqueous solution assessed as compound remaining at 1 mM at 37 degC after 1 hr by TLC analysis in presence of rat liver cytosolic fraction; type: ADME; conditions: cytosol, 1000 µM; summary of the method: as §1

Question: Which Stability [1] does the source give for Br.C=CCn1c(-c2ccc(Cl)cc2)cs\c1=N/N=C/C=C/c1ccco1.O here?
Answer: Stable

Question: What about the remaining at 1 h, 1000 µM [2] of the same compound?
Answer: 90%

Question: What about the Activity [3] of the same compound?
Answer: Non-toxic

Question: What about the Activity [4] of the same compound?
Answer: Non-toxic

Question: What about the remaining at 1 h, 1000 µM [5] of the same compound?
Answer: > 95%

Question: What about the Activity [6] of the same compound?
Answer: Non-toxic

Question: And the Activity [7]?
Answer: Active

Question: What about the Activity [8] of the same compound?
Answer: Non-toxic

Question: What about the remaining at 1 h, 1000 µM [9] of the same compound?
Answer: > 95%

Question: What about the Activity [10] of the same compound?
Answer: Non-toxic

Question: And the Activity [11]?
Answer: Non-toxic

Question: What about the Activity [12] of the same compound?
Answer: Non-toxic

Question: What about the Activity [13] of the same compound?
Answer: Non-toxic

Question: And the inhibition of growth at 25 µM [14]?
Answer: 70%

Question: What about the Stability [15] of the same compound?
Answer: Stable

Question: What about the survival at 107 µmol/kg [16] of the same compound?
Answer: 100%

Question: And the IC50 [17]?
Answer: < 250 nM

Question: What about the Stability [18] of the same compound?
Answer: Stable
